From ChEMBL document CHEMBL1123674, “Synthesis and antitumor activity of fluorine-substituted 4-amino-2(1H)-pyridinones and their nucleosides. 3-Deazacytosines” (J Med Chem, 1987)

Assays:
[1] = tested on: L1210; assay: Compound was tested for percent increase in life span against L1210 lymphoid leukemia; format: functional, Mus musculus
[2] = tested on: P388; assay: Compound was tested for mean survival time of treated mice in days / mean survival time of control mice x 100 against P388 lymphoid leukemia cells; Inactive; format: functional, Mus musculus
[3] = tested on: L1210; assay: Compound was tested for the concentration required to inhibit the growth rate of the control L1210 cells by 50%; Value ranges from 2.60-4.71; format: functional; conditions: Mus musculus, read-out: ID50 (the source's name)
[4] = tested on: L1210; assay: Compound was tested for its inhibitory activity against L1210 lymphoid leukemia; format: functional, cell-based; conditions: Mus musculus
[5] = tested on: L1210; assay: Compound was tested for mean survival time of treated mice in days / mean survival time of control mice x 100 against L1210 lymphoid leukemia cells; format: functional, Mus musculus
Summary of the method: (§1)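 CD2F1 mice in groups of six received 1 × 10⁵ L1210 lymphoid leukemia cells ip. Dosing was ip, once a day for 5 days, starting 24 h after tumor inoculation, under standard NCI protocol. %T/C = (mean survival time of treated mice in days / mean survival time of controls) × 100. Toxic deaths were excluded from the %T/C calculation.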

[6] = tested on: L1210; assay: Antitumor activity against L1210 lymphoid leukemia in CD2F1 mice at 100 mg/injection and measured as mean weight change (days 5 minus 1) of treated mice minus mean weight change of control mice before second treatment was reported; format: functional, Mus musculus
Summary of the method: (§2)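 CD2F1 mice, in groups of six, were inoculated ip with 1 × 10⁵ L1210 lymphoid leukemia cells. Dosing was ip once daily for 5 days, starting 24 h after inoculation. Toxicity was scored as the mean weight change of treated mice (day 5 minus day 1) minus the mean weight change of control mice.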

[7] = tested on: L1210; assay: Antitumor activity against L1210 lymphoid leukemia in CD2F1 mice at a dose of 300 mg/injection measured as difference between estimated tumor burdens before first treatment; format: functional, Mus musculus
Summary of the method: (§3)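 CD2F1 mice, in groups of six, received 1 × 10⁵ L1210 cells ip and were dosed ip once daily for 5 days from 24 h after inoculation. Net cell kill is the estimated change in tumor burden from before the first dose to just after the last. It is calculated as (T − C − Rx)/3.32Td, using the tumor doubling time observed in that test and survival after the last treatment.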

[8] = tested on: L1210; assay: Antitumor activity against L1210 lymphoid leukemia in CD2F1 mice at a dose of 100 mg/injection measured as difference between estimated tumor burdens before first treatment; format: functional, Mus musculus; summary of the method: as §3
[9] = tested on: L1210; assay: Antitumor activity against L1210 lymphoid leukemia in CD2F1 mice at a dose of 100 mg/injection and difference between estimated tumor burdens before second treatment; format: functional, Mus musculus; summary of the method: as §3
[10] = tested on: L1210; assay: Antitumor activity against L1210 lymphoid leukemia in CD2F1 mice at 25 mg/injection and measured as mean weight change (days 5 minus 1) of treated mice minus mean weight change of control mice before first treatment was reported; format: functional, Mus musculus; summary of the method: as §2
[11] = tested on: L1210; assay: Antitumor activity against L1210 lymphoid leukemia in CD2F1 mice at 50 mg/injection and measured as mean weight change (days 5 minus 1) of treated mice minus mean weight change of control mice before first treatment was reported; format: functional, Mus musculus; summary of the method: as §2
[12] = tested on: L1210; assay: Antitumor activity against L1210 lymphoid leukemia in CD2F1 mice at a dose of 50 mg/injection measured as difference between estimated tumor burdens before first treatment; format: functional, Mus musculus; summary of the method: as §3
[13] = tested on: L1210; assay: Antitumor activity against L1210 lymphoid leukemia in CD2F1 mice at a dose of 25 mg/injection measured as difference between estimated tumor burdens before first treatment; format: functional, Mus musculus; summary of the method: as §3
[14] = tested on: L1210; assay: Antitumor activity against L1210 lymphoid leukemia in CD2F1 mice at 300 mg/injection and mean weight change (days 5 minus 1) of treated mice minus mean weight change of control mice before first treatment was reported; format: functional, Mus musculus; summary of the method: as §2
[15] = tested on: L1210; assay: Antitumor activity against L1210 lymphoid leukemia in CD2F1 mice at 50 mg/injection and measured as mean survival time of treated mice in days/mean survival time of control mice x 100 before second treatment was reported; format: functional, Mus musculus; summary of the method: as §1
[16] = tested on: L1210; assay: Antitumor activity against L1210 lymphoid leukemia in CD2F1 mice at 25 mg/injection and measured as mean survival time of treated mice in days/mean survival time of control mice x 100 before first treatment was reported; format: functional, Mus musculus; summary of the method: as §1
[17] = tested on: L1210; assay: Antitumor activity against L1210 lymphoid leukemia in CD2F1 mice at 200 mg/injection and measured as mean weight change (days 5 minus 1) of treated mice minus mean weight change of control mice before second treatment was reported; format: functional, Mus musculus; summary of the method: as §2
[18] = tested on: L1210; assay: Antitumor activity against L1210 lymphoid leukemia in CD2F1 mice at 100 mg/injection and measured as mean weight change (days 5 minus 1) of treated mice minus mean weight change of control mice before first treatment was reported; format: functional, Mus musculus; summary of the method: as §2
[19] = tested on: L1210; assay: Antitumor activity against L1210 lymphoid leukemia in CD2F1 mice at 100 mg/injection and measured as mean survival time of treated mice in days/mean survival time of control mice x 100 before second treatment was reported; format: functional, Mus musculus; summary of the method: as §1
[20] = tested on: L1210; assay: Antitumor activity against L1210 lymphoid leukemia in CD2F1 mice at 100 mg/injection and measured as mean survival time of treated mice in days/mean survival time of control mice x 100 before first treatment was reported; format: functional, Mus musculus; summary of the method: as §1
[21] = tested on: L1210; assay: Antitumor activity against L1210 lymphoid leukemia in CD2F1 mice at 200 mg/injection and measured as mean survival time of treated mice in days/mean survival time of control mice x 100 before first treatment was reported; format: functional, Mus musculus; summary of the method: as §1
[22] = tested on: L1210; assay: Antitumor activity against L1210 lymphoid leukemia in CD2F1 mice at a dose of 200 mg/injection measured as difference between estimated tumor burdens before first treatment; format: functional, Mus musculus; summary of the method: as §3
[23] = tested on: L1210; assay: Antitumor activity against L1210 lymphoid leukemia in CD2F1 mice at 200 mg/injection and measured as mean weight change (days 5 minus 1) of treated mice minus mean weight change of control mice before first treatment was reported; format: functional, Mus musculus; summary of the method: as §2
[24] = tested on: L1210; assay: Antitumor activity against L1210 lymphoid leukemia in CD2F1 mice at a dose of 25 mg/injection measured as difference between estimated tumor burdens before second treatment; format: functional, Mus musculus; summary of the method: as §3
[25] = tested on: L1210; assay: Antitumor activity against L1210 lymphoid leukemia in CD2F1 mice at 25 mg/injection and measured as mean weight change (days 5 minus 1) of treated mice minus mean weight change of control mice before second treatment was reported; format: functional, Mus musculus; summary of the method: as §2
[26] = tested on: L1210; assay: Antitumor activity against L1210 lymphoid leukemia in CD2F1 mice at […] and measured as mean survival time of treated mice in days/mean survival time of control mice x 100 before second treatment was reported; format: functional, Mus musculus
[27] = tested on: L1210; assay: Antitumor activity against L1210 lymphoid leukemia in CD2F1 mice at 300 mg/injection and measured as mean survival time of treated mice in days/mean survival time of control mice x 100 before first treatment was reported; format: functional, Mus musculus; summary of the method: as §1
[28] = tested on: L1210; assay: Antitumor activity against L1210 lymphoid leukemia in CD2F1 mice at a dose of […] measured as difference between estimated tumor burdens before second treatment; format: functional, Mus musculus
[29] = tested on: L1210; assay: Antitumor activity against L1210 lymphoid leukemia in CD2F1 mice at 25 mg/injection and measured as mean survival time of treated mice in days/mean survival time of control mice x 100 before second treatment was reported; format: functional, Mus musculus; summary of the method: as §1
[30] = tested on: L1210; assay: Antitumor activity against L1210 lymphoid leukemia in CD2F1 mice at 200 mg/injection and measured as mean survival time of treated mice in days/mean survival time of control mice x 100 before second treatment was reported; format: functional, Mus musculus; summary of the method: as §1
[31] = tested on: L1210; assay: Antitumor activity against L1210 lymphoid leukemia in CD2F1 mice at 50 mg/injection and measured as mean weight change (days 5 minus 1) of treated mice minus mean weight change of control mice before second treatment was reported; format: functional, Mus musculus; summary of the method: as §2
[32] = tested on: L1210; assay: Ability to inhibit growth of L1210 lymphocyte leukemia cell in culture; format: functional, cell-based; conditions: Mus musculus
[33] = tested on: L1210; assay: Antitumor activity against L1210 lymphoid leukemia in CD2F1 mice at 50 mg/injection and measured as mean survival time of treated mice in days/mean survival time of control mice x 100 before first treatment was reported; format: functional, Mus musculus; summary of the method: as §1
[34] = tested on: L1210; assay: Antitumor activity against L1210 lymphoid leukemia in CD2F1 mice at a dose of 50 mg/injection measured as difference between estimated tumor burdens before second treatment; format: functional, Mus musculus; summary of the method: as §3
[35] = tested on: L1210; assay: Antitumor activity against L1210 lymphoid leukemia in CD2F1 mice at […] and measured as mean weight change (days 5 minus 1) of treated mice minus mean weight change of control mice before second treatment was reported; format: functional, Mus musculus

## Nc1nc(=O)n([C@H]2C[C@H](O)[C@@H](CO)O2)cc1F
[1]
  ILS: >161%

## Nc1ccnc(O)c1F
[2]
  T/C: <125%

## Nc1cc(O)nc(F)c1
[2]
  T/C: <125%

## Nc1cc(O)ncc1F
[2]
  T/C: <125%

## Nc1c(F)c(O)nc(F)c1F
[3]
  IC50: 47.1 µM
[2]
  T/C: <125%

## NNc1nc(F)c(F)c(N)c1F
[3]
  IC50: 47.1 µM
[2]
  T/C: <125%

## Nc1c(F)cnc(F)c1F
[3]
  IC50: 47.1 µM
[2]
  T/C: <125%

## Nc1ccn([C@@H]2O[C@H](CO)[C@@H](O)[C@H]2O)c(=O)c1
[4]
  IC50: 17.8 µM

## CC(=O)Nc1ccn([C@@H]2O[C@H](COC(C)=O)[C@@H](OC(C)=O)[C@H]2OC(C)=O)c(=O)c1F
[4]
  IC50: 12.5 µM

## Nc1ccn([C@H]2C[C@H](O)[C@@H](CO)O2)c(=O)c1F
[5]
  T/C: <125%

## Nc1c(F)cn([C@H]2C[C@H](O)[C@@H](CO)O2)c(=O)c1F
[5]
  T/C: <125%

## C[C@@]1(n2cc(F)c(N)c(F)c2=O)C[C@H](O)[C@@H](CO)O1
[5]
  T/C: <125%

## Nc1c(F)cnc(O)c1F
[3]
  IC50: 47.1 µM
[2]
  T/C: <125%

## Nc1c(F)cn(C2O[C@H](CO)[C@@H](O)[C@H]2O)c(=O)c1F (some centres not stated)
[5]
  T/C: <125%

## Nc1ccn(C2O[C@H](CO)[C@@H](O)[C@H]2O)c(=O)c1F (some centres not stated)
[6]
  BWD: -1.3
[7]
  Net log kill: 5.37
[8]
  Net log kill: 2.93
[9]
  Net log kill: 5.54
[10]
  BWD: -1
[11]
  BWD: -1.7
[12]
  Net log kill: 2.2
[13]
  Net log kill: 1.3
[14]
  BWD: -4.7
[15]
  T/C: 185%
[16]
  T/C: 169%
[17]
  BWD: -3.4
[18]
  BWD: -3
[19]
  T/C: 216%
[20]
  T/C: 193%
[21]
  T/C: 208%
[22]
  Net log kill: 3.91
[23]
  BWD: -4.8
[24]
  Net log kill: 0.78
[25]
  BWD: -1
[26]
  T/C: 136%
[27]
  T/C: 230%
[28]
  Net log kill: -0.97
[29]
  T/C: 157%
[30]
  T/C: 208%
[31]
  BWD: -1.1
[32]
  IC50: 10.7 µM
[33]
  T/C: 182%
[34]
  Net log kill: 3.01
[35]
  BWD: -0.5

## Nc1ncn([C@@H]2O[C@H](CO)[C@@H](O)[C@H]2O)c(=O)n1 [AZACITIDINE]
[4]
  IC50: 0.409 µM

## Nc1ccn([C@@H]2O[C@H](CO)[C@@H](O)[C@@H]2O)c(=O)n1 [CYTARABINE]
[1]
  ILS: >161%

## Nc1ncn([C@H]2C[C@H](O)[C@@H](CO)O2)c(=O)n1 [DECITABINE]
[4]
  IC50: 0.393 µM

## Nc1ccn([C@H]2C[C@H](O)[C@@H](CO)O2)c(=O)n1 [DOXECITINE]
[1]
  ILS: >161%
